Hits are enriched below; roughly 0.61% of the tested compounds scored in any of these assays.
Xi reactivation: reactivates the inactive X chromosome in mouse fibroblasts; XiGFP mouse fibroblasts, % GFP-positive cells imaging, 3 d; cells co-treated with 5-aza-dC sensitizer; scaled so ellipticine positive control = 100%; activation, % at 7.58 µM; actives 0.055% (n = 360,000);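 active = mean normalized replicate activation at least 10% and every replicate at or above 10%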
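Schedule: 3 d treatment, 15 min room-temperature fixation; system: 68-5-11 XiGFP fibroblast line; buffer or medium: DMEM plus 5-aza-dC sensitizer; control set: ellipticine 6 µM positive control; compound: one concentration, pinned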
E-sel inducer: induces E-selectin expression in human endothelial cells; P16581; HUVEC E-selectin immunofluorescence imaging; normalized: neutral wells 0, TNF-alpha wells 100; activation, % at 7.58 µM; actives 0.37% (n = 260,000);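 active = mean E-selectin-positive cell signal at least 10% of the positive control, reached in at least 60% of replicates, without over 20% cell loss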
Target sequence (P16581 whole entry, looked up): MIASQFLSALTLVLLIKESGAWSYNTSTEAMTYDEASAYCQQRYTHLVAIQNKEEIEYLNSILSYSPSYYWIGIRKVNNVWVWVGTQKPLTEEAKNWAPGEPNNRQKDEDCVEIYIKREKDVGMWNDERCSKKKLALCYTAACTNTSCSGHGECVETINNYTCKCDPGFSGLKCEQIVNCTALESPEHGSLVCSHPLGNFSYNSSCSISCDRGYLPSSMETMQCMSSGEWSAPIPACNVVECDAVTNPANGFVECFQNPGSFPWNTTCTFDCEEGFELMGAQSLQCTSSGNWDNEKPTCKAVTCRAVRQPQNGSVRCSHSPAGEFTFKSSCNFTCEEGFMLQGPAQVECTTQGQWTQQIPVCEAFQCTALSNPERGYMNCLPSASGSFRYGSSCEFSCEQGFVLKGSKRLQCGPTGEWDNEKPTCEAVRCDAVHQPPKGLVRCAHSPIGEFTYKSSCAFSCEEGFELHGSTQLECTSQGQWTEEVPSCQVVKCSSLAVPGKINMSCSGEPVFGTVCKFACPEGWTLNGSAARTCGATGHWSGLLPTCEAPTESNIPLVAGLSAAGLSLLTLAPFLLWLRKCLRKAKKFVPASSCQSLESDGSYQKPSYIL
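material = human umbilical vein endothelial cells (HUVEC), E-selectin induction | quantity = 3,000 cells/well | medium = EGM-2 growth medium on 0.1% gelatin-coated wells | technique = immunofluorescence imaging | read-out basis = % PE-positive cells | control set = TNF-alpha positive control, DMSO neutral control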
F508del corr: correctors of CFTR F508del function in bronchial epithelial cells. CFBE cells, YFP halide quenching; stimulated with forskolin plus potentiator P3; % fluorescence drop versus neutral controls. activity (quench increase), % at 7.58 µM. actives 0.36% (n = 350,000). AID 720511;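 active = mean added fluorescence quench of at least 8% versus neutral control, with both replicates also reaching 8%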;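 note: cells transiently co-express mutant CFTR-F508del with the halide-sensitive YFP; corrector assay measuring rescue of mutant channel to the surface after 24 h compound exposure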
Hits are given with their value; . = inactive; ? = inconclusive; / = no result shown.

SMILES	Xi reactivation	E-sel inducer	F508del corr
C[C@@H]1CN([C@H](C)CO)C(=O)c2cc(NC(=O)c3ccncc3)ccc2O[C@@H]1CN(C)C(=O)Nc1ccc2c(c1)OCO2	.	40	.
COCC(=O)N(C)C[C@@H]1Oc2cc(-c3ccccc3F)ccc2S(=O)(=O)N([C@H](C)CO)C[C@H]1C	.	.	.
Cc1nn(C)cc1NC(=O)C[C@H]1CC[C@@H]2[C@@H](COc3ccc(NC(=O)C4CCOCC4)cc3C(=O)N2C)O1	.	.	/
O=Cc1ccccc1OCc1ccc2c(c1)OCO2	.	.	10.9
CC1CCN(C(=O)c2ccc(S(=O)(=O)N3CCCC3)cc2)CC1	.	.	9.3
CC(=O)N1CC(=O)N2[C@@H](CO)[C@H](c3ccc(-c4ccccc4)cc3)[C@@H]2C1	.	/	/
COc1ccccc1-c1ccc2n(c1=O)C[C@@H]1[C@@H](CO)[C@H](C(=O)Nc3nccs3)N(C)[C@H]21	.	.	.
C[C@@H]1CN([C@H](C)CO)C(=O)Cc2cc(NC(=O)CCN3CCOCC3)ccc2O[C@H]1CN(C)S(C)(=O)=O	.	332	.
Cc1noc(C)c1NC(=O)Nc1ccc2c(c1)CC(=O)N([C@@H](C)CO)C[C@H](C)[C@H](CN(C)C)O2	.	.	.
N#C[C@@H]1N[C@@H](CO)[C@@H]1c1ccc(C#Cc2ccc(F)cc2)cc1	.	.	.
CCCNC(=O)c1ccc2c(=O)c(O)c(-c3cccc(Br)c3)[nH]c2c1	.	.	8.4
COc1ccc(C2NC(=S)NC3=C2CCCC3=C2SCCS2)cc1 (centres undefined)	.	/	11
CCCN1C[C@@H](C)[C@@H](OC)CN(C)C(=O)c2cc(NC(=O)Nc3c(C)noc3C)ccc2OC[C@H]1C	.	.	.
COc1ccccc1C(=O)N1C[C@H]2[C@@H](c3ccccc31)[C@@H](CO)N2C(=O)C1CCCC1	.	.	.
Cc1noc(C)c1S(=O)(=O)Nc1ccc2c(c1)C(=O)N([C@H](C)CO)C[C@@H](C)[C@H](CN(C)Cc1ccc3c(c1)OCO3)O2	.	26	.
Cc1noc(C)c1NC(=O)N(C)C[C@H]1Oc2ccc(NC(=O)c3ccncc3)cc2C(=O)N([C@H](C)CO)C[C@@H]1C	.	365	.
C[C@H]1CN([C@@H](C)CO)C(=O)c2cccc(NS(C)(=O)=O)c2O[C@H]1CN(C)Cc1ccc(Oc2ccccc2)cc1	.	/	.
C[C@H]1CN([C@@H](C)CO)C(=O)Cc2cc(NC(=O)Cc3cn(C)c4ccccc34)ccc2O[C@H]1CN(C)C(=O)Nc1ccc2c(c1)OCO2	.	.	.
COc1cccc(C2c3c(oc4ccccc4c3=O)C(=O)N2CCCN2CCOCC2)c1OC (centres undefined)	/	45.9	.
O=Cc1ccc(-c2ccccc2C(=O)O)o1	.	/	.
COc1ccc(NC(=O)c2nc(C)c(C3(C)CC(c4cccnc4)=NO3)s2)cc1 (centres undefined)	.	.	17
CN1C(=O)c2cc(NC(=O)Cc3ccccc3)ccc2OC[C@H]2O[C@@H](CC(=O)NCc3ccc(Cl)cc3)CC[C@@H]21	.	.	.
COc1ccc(Nc2ccccc2NC(=O)c2ccccc2Br)cc1	.	.	.
C[C@@H]1CN([C@H](C)CO)S(=O)(=O)c2ccc(-c3ccncc3)cc2O[C@H]1CN(C)Cc1ccc(Oc2ccccc2)cc1	.	131	.
COc1ccc(-c2cnc3c(c2)C(=O)N([C@@H](C)CO)C[C@@H](C)[C@H](CN(C)Cc2ccccn2)O3)cc1	.	.	.
SMILES	Xi reactivation	E-sel inducer	F508del corr
CC(C)CC#Cc1ccc2c(c1)O[C@@H](CN(C)Cc1ccc3c(c1)OCO3)[C@H](C)CN([C@@H](C)CO)S2(=O)=O	.	/	.
Cc1ccc(-c2ccc3c(c2)O[C@H](CN(C)Cc2ccccn2)[C@@H](C)CN([C@@H](C)CO)S3(=O)=O)cc1	.	.	12
C[C@@H]1CN([C@H](C)CO)C(=O)Cc2cc(NC(=O)Cc3ccccc3)ccc2O[C@H]1CN(C)S(C)(=O)=O	.	68	.
C[C@H]1CN([C@@H](C)CO)C(=O)Cc2cc(NS(=O)(=O)c3ccc(Cl)cc3)ccc2O[C@H]1CN(C)S(=O)(=O)c1ccc(F)cc1	.	.	.
C[C@H](CO)N1C[C@H](C)[C@H](CN(C)Cc2ccc(Cl)c(Cl)c2)Oc2c(NC(=O)NC3CCCCC3)cccc2C1=O	.	/	.
CC=Cc1ccc2n(c1=O)C[C@@H]1[C@@H](CO)[C@H](C(=O)NCC3CC3)N(Cc3ccccc3)[C@H]21 (mixture of isomers)	.	.	.
C[C@H]1CN([C@@H](C)CO)C(=O)c2cccc(NC(=O)C3CCOCC3)c2O[C@H]1CN(C)Cc1ccc(Oc2ccccc2)cc1	.	?	.
CCOC(=O)Cc1nn(CC)c(=O)c2ccccc12	.	/	.
COc1ccc2sc(-c3ccccc3OC)c(-c3ccc(O)cc3)c2c1	.	41.6	.
Cc1ccccc1Nc1nc(-c2cccnc2)nc2ccccc12	.	.	.
Cc1cccc(Nc2nc(N)nc(N)c2N=O)c1	.	.	.
CSc1nc2ccsc2c(=O)n1-c1ccccc1	.	/	.
CNC[C@@H]1Oc2c(NC(=O)c3ccncc3)cccc2C(=O)N([C@H](C)CO)C[C@@H]1C	.	.	.
CCOC(=O)c1c(NC(=O)COC(=O)c2nc(Cl)ccc2Cl)sc2c1CCC2	.	137	/
C[C@@H]1CN([C@@H](C)CO)S(=O)(=O)c2ccc(-c3ccccc3)cc2O[C@@H]1CN(C)Cc1ccccn1	.	.	.
CC(C)NC(=O)N1CCC(n2nccc2NC(=O)CCOc2ccccc2)CC1	.	.	.
Cc1ccc2c(c1)c1c(n2CC(O)CN2CCCCCC2)CCCC1 (centres undefined)	.	.	.
COc1cc(C)c(Br)cc1S(=O)(=O)NCc1ccccc1	/	/	.
CN(Cc1ccccc1)S(=O)(=O)c1ccc(NC(=S)NC(=O)C2CCCC2)cc1	/	/	14
C[C@@H]1CN([C@H](C)CO)C(=O)Cc2cc(NS(C)(=O)=O)ccc2O[C@@H]1CN(C)CC1CCCCC1	.	.	.
CN(C)C(=O)C[C@H]1CC[C@H]2[C@@H](COC[C@H](O)CN2Cc2nccs2)O1	.	.	.
COc1ccc(NC(=O)N(C)C[C@H]2Oc3ccc(NC(=O)NC4CCCCC4)cc3C(=O)N([C@H](C)CO)C[C@H]2C)cc1	.	.	.

Bioassay records deposited in PubChem BioAssay by Broad Institute.
